Consider 21 molecules from ChEMBL document CHEMBL4665711, “Synthesis of (Z)-3-(arylamino)-1-(3-phenylimidazo[1,5-a]pyridin-1-yl)prop-2-en-1-ones as potential cytotoxic agents” (Bioorg Med Chem Lett, 2020).

Experiment [1] relates to A549. Description: Cytotoxicity against human A549 cells assessed as reduction in cell viability incubated for 48 hrs by MTT assay. It is filed as functional, cell-based. Conditions: A549, 48 h. The method, boiled down:
(§1)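 Cancer cell lines were exposed to drug for 48 h, and the 50% inhibitory concentration was determined. Values are averages of three individual experiments. A549, HCT-116, BT-474 and MDA-MB-231 are human lines; B16F10 is a murine melanoma line.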
(Tetrazolium assays rely on reduction of a dye to a coloured formazan, in cell work by metabolically active cells.)

Experiment [2] deals with B16-F10. Description: Cytotoxicity against mouse B16-F10 cells assessed as reduction in cell viability incubated for 48 hrs by MTT assay. It is filed as functional, cell-based. To be noted: B16-F10, 48 h. Summed up:
as §1

The test system of experiment [3] is BT-474. Description: Cytotoxicity against human BT-474 cells assessed as reduction in cell viability incubated for 48 hrs by MTT assay. It is filed as functional, cell-based. Conditions: BT-474, 48 h. The method, boiled down:
as §1

Experiment [4] has as its system HCT-116. Description: Cytotoxicity against human HCT-116 cells assessed as reduction in cell viability incubated for 48 hrs by MTT assay. Conditions: HCT-116, 48 h. It is filed as functional, cell-based. Summed up:
as §1

The subject of experiment [5] is MDA-MB-231. Description: Cytotoxicity against human MDA-MB-231 cells assessed as reduction in cell viability incubated for 48 hrs by MTT assay. The format is functional, cell-based. Conditions: MDA-MB-231, 48 h. The method, boiled down:
as §1

The nature of experiment [6]: Cytotoxicity against human breast cancer cells assessed as reduction in cell viability incubated for 24 hrs by MTT assay. It is filed as functional. Conditions: Breast cancer cell line.
The nature of experiment [7]: Cytotoxicity against human lung cancer cells assessed as reduction in cell viability incubated for 24 hrs by MTT assay. It is filed as functional. To be noted: Lung cancer cell line.
Experiment [8] in a line: Cytotoxicity against human lung cancer cells assessed as reduction in cell viability incubated for 48 hrs by MTT assay. It is filed as functional. Conditions: Lung cancer cell line.

Take `COc1ccc(N/C=C\C(=O)c2nc(-c3ccc(C(F)(F)F)cc3)n3ccccc23)cc1OC`: the IC50 in experiment [1], in experiment [2], in experiment [3], in experiment [4] and in experiment [5] was > 30 µM in each case.

For `O=C(/C=C\Nc1ccc(Cl)cc1)c1nc(-c2ccc(C(F)(F)F)cc2)n2ccccc12`, the concentration for half-maximal inhibition (IC50) (usually the point on the concentration scale where inhibition reaches its midpoint) is 18.5 µM in experiment [1]; > 30 µM in experiment [2]; 3.82 µM in experiment [3]; 11.5 µM in experiment [4]; 3.84 µM in experiment [5].

For the molecule `Fc1ccccc1-c1nc(-c2nc3ccc(C(F)(F)F)cc3[nH]2)c2ccccn12`, the GI50 (as a rule, the concentration giving 50% growth inhibition) in experiment [6] was determined as 1.37 µM.

As to `COc1ccc(-c2nc(C(=O)/C=C\Nc3ccc(Cl)cc3)c3ccccn23)cc1`, the IC50 was 1.24 µM in experiment [2], 37.3 µM in experiment [3], > 30 µM in experiment [4] and > 30 µM in experiment [5].

In the case of `Cc1cc2cc(N/C=C\C(=O)c3nc(-c4ccc(F)cc4)n4ccccc34)ccc2[nH]1`, the IC50 in experiment [1], in experiment [2], in experiment [3], in experiment [4] and in experiment [5] was > 30 µM each time.

On to `O=C(/C=C\Nc1ccc(F)cc1)c1nc(-c2ccc(F)cc2)n2ccccc12`, for which the IC50 in experiment [1] is 13.2 µM; in experiment [2], > 30 µM; in experiment [3], 16.9 µM; in experiment [4], > 30 µM; in experiment [5] it was 25.1 µM.

Turning to `COc1ccc(N/C=C\C(=O)c2nc(-c3ccc(OC)cc3)n3ccccc23)cc1`, the IC50 is 2.12 µM in experiment [2], 15.4 µM in experiment [3], > 30 µM in experiment [4] and > 30 µM in experiment [5].

Consider `O=C(/C=C\Nc1cnc2ccccc2c1)c1nc(-c2ccccc2)n2ccccc12`, for which the half-maximal inhibitory concentration (IC50) in experiment [1] is > 30 µM; in experiment [2], 3.78 µM; in experiment [3], 19.7 µM; in experiment [4] it was > 30 µM; in experiment [5], 12.3 µM.

With `O=C(/C=C\Nc1ccc2[nH]ccc2c1)c1nc(-c2ccc(C(F)(F)F)cc2)n2ccccc12`, the IC50 in experiment [1] was 5.19 µM; in experiment [2], 18.2 µM; in experiment [3], 5.19 µM; in experiment [4], 27.1 µM; in experiment [5] it was 1.18 µM.

In the case of `COc1ccc(N/C=C\C(=O)c2nc(-c3ccccc3)n3ccccc23)cc1`, the IC50 in experiment [1] was > 30 µM; in experiment [2], 1.79 µM; in experiment [3], 12.8 µM; in experiment [4], 7.01 µM; in experiment [5], 28.2 µM.

On to `COc1ccc(N/C=C\C(=O)c2nc(-c3ccc(F)cc3)n3ccccc23)cc1OC`, for which the 50% inhibitory concentration (IC50) in experiment [1], in experiment [2], in experiment [3], in experiment [4] and in experiment [5] was > 30 µM in each case.

As to `COc1ccc(N/C=C\C(=O)c2nc(-c3ccc(F)cc3)n3ccccc23)cc1`, the IC50 in experiment [1] is 19.2 µM; in experiment [2], 2.56 µM; in experiment [3], 15.7 µM; in experiment [4] it was > 30 µM; in experiment [5] it was > 30 µM.

Regarding `O=C(/C=C\Nc1cnc2ccccc2c1)c1nc(-c2ccc(C(F)(F)F)cc2)n2ccccc12`, the IC50 in experiment [1], in experiment [2], in experiment [3], in experiment [4] and in experiment [5] was > 30 µM throughout.

For the molecule `O=C(/C=C\Nc1ccc(F)cc1)c1nc(-c2ccc(C(F)(F)F)cc2)n2ccccc12`, the IC50 in experiment [1], in experiment [2], in experiment [3], in experiment [4] and in experiment [5] was > 30 µM throughout.

Take `COC(=O)Nc1nc2cc(C(=O)c3cccs3)ccc2[nH]1` [NOCODAZOLE]: the IC50 was determined as 3.63 µM in experiment [1]; 3.12 µM in experiment [2]; 2.72 µM in experiment [3]; 2.82 µM in experiment [4]; 1.83 µM in experiment [5].

Turning to `O=C1Nc2ccccc2/C1=C\c1nc(-c2ccccc2F)n2ccccc12`, the GI50 in experiment [7] was determined as 3.46 µM.

As for `COc1ccc(N/C=C\C(=O)c2nc(-c3ccc(C(F)(F)F)cc3)n3ccccc23)cc1`, the IC50 in experiment [1] was 21.8 µM; in experiment [2] it was > 30 µM; in experiment [3], > 30 µM; in experiment [4], 7.72 µM; in experiment [5], > 30 µM.

`COc1ccc(-c2nc(C(=O)/C=C\Nc3ccc(F)cc3)c3ccccn23)cc1`: the IC50 in experiment [1], in experiment [2], in experiment [3], in experiment [4] and in experiment [5] was > 30 µM in each case.

`COc1ccc(-c2nc(C(=O)/C=C\Nc3ccc4[nH]ccc4c3)c3ccccn23)cc1`: the concentration for half-maximal inhibition (IC50) in experiment [1] amounted to 4.8 µM; in experiment [2], 5.12 µM; in experiment [3] it was 13 µM; in experiment [4], 17.4 µM; in experiment [5], 28.7 µM.

For `O=C(/C=C\Nc1ccc(O)cc1)c1cn(-c2ccccc2)nc1-c1ccc(F)cc1`, the IC50 in experiment [8] worked out at 1.5 µM.

Take `O=C(/C=C\Nc1ccc2cc[nH]c2c1)c1nc(-c2ccc(C(F)(F)F)cc2)n2ccccc12`: the half-inhibitory concentration (IC50) in experiment [1], in experiment [2], in experiment [3], in experiment [4] and in experiment [5] was > 30 µM throughout.
